High-throughput results deposited in PubChem BioAssay by The Scripps Research Institute Molecular Screening Center.
CHO-K1 Ca antag: M1 antagonist counterscreen hit in parental CHO-K1 cells. ATP-induced calcium, Fluo-8 fluorescence. inhibition, % at 3 µM. 0.6% of 360,000 active;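 active means inhibition above a per-plate cutoff, the plate's mean sample inhibition plus 3 SD, cut at about 24% in these data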;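 further: 0% = DMSO plus EC80 ATP and 100% = DMSO alone without ATP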
OX1R antag-1: antagonists of human orexin 1 receptor (OX1R); Orexin/Hypocretin receptor type 1 (Homo sapiens), O43613; OX1R-expressing cells, FRET antagonist read-out; inhibition, % at 6.6 µM; 1.8% of 330,000 active; AID 485270, 2010; in the data active means inhibition mostly above about 38%, no sharp cut-off; inactive means mostly below about 40%;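 further: 0% = agonist challenge alone and 100% = reference antagonist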
Target sequence (O43613 whole entry, looked up): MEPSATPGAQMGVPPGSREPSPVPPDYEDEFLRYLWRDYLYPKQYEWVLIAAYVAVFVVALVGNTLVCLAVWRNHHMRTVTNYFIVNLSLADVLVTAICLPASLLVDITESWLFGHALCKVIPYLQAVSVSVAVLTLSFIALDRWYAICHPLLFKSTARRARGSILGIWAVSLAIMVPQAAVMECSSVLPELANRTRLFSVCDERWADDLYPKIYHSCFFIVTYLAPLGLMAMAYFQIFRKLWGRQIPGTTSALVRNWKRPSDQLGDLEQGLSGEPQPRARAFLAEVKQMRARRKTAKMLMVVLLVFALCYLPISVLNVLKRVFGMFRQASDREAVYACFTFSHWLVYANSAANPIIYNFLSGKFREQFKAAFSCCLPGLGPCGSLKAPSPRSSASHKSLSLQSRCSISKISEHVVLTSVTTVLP
M1 PAM parental: nonselective calcium activators in parental CHO-K1 cells, primary screen, counter-screen for M1 PAM project, cell-based, Fluo-8 calcium fluorescence, full deck, 1536-well. 0.02% of 360,000 active. activation, % at 3 µM. ATP EC20; 0% at ATP EC20, 100% at ATP max;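 active means activation above the run cutoff, the mean activation of all test compounds plus 3 SD, cut at about 40% in these data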;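 further: peak over basal fluorescence ratio in a 140 s read after ATP addition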
OX1R antag-2: OX1R (HCRTR1) antagonists, primary screen, fluorescence, CHO/OX1R cells, Fluo-8 calcium, orexin A; Fluo-8 calcium fluorescence; inhibition, % at 5 µM; 0.43% of 330,000 active;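 active means inhibition above its plate's threshold, mean inhibition of all tested compounds on the plate plus 3 SD, cut at about 37% in these data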;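 further: 0% = orexin A challenge wells and 100% = SB-334867-A antagonist wells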
CHO-K1 Ca ag: counter-screen for M1 agonists: effect in parental CHO-K1 cells; 0.48% of 360,000 active; AID 602248, 2012; activation, % at 3 µM; Fluo-8 calcium fluorescence; scaled to maximal ATP response, vehicle zero; in the data active means activation above about 15%;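 further: untransfected CHO-K1 host cells lacking M1 receptor as counterscreen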
CHO parental Ca: ATP-evoked calcium signal inhibitors, parental CHO, primary screen, counter-screen for OX1R antagonist project, cell-based, fluorescence, Fluo-8 calcium dye; parental CHO-K1, ATP-induced calcium, Fluo-8 fluorescence; 0.63% of 330,000 active; AID 463079, 2010; inhibition, % at 5.6 µM;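 active means inhibition above that plate's mean sample inhibition plus 3 SD, cut at about 26% in these data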;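 further: 0% = ATP-challenged DMSO wells and 100% = DMSO wells without ATP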
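Assay system: untransfected parental CHO cell line. Also added: ATP agonist challenge. Dosing: one dose, 5.6 µM nominal. Measured by: Fluo-8 fluorescence. Read-out: % inhibition. Benchmarks: ATP wells versus no-ATP DMSO wells. Repeats: no replicates.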
Starred values were filed as active, the others as inactive. An excerpt weighted towards active compounds, which were near 2.9% of everything screened.

Screening O=C1c2ccc([N+](=O)[O-])cc2C(=O)N1Cc1cccnc1 returned CHO-K1 Ca antag 1.1, OX1R antag-1 76.5*, M1 PAM parental -1.5, OX1R antag-2 -17.7, CHO-K1 Ca ag 0.1 and CHO parental Ca -2.2.
COc1ccccc1C(=O)Nc1nc2ccc(S(C)(=O)=O)cc2s1 was read as CHO-K1 Ca antag -7.9, OX1R antag-1 40.7*, M1 PAM parental 14.2, OX1R antag-2 1.3, CHO-K1 Ca ag 2.2 and CHO parental Ca -9.7.
`COc1cc(C)c(Cl)cc1S(=O)(=O)NCCCN1CCOCC1` gave CHO-K1 Ca antag -30.8, OX1R antag-1 -27.7, M1 PAM parental 3.9, OX1R antag-2 -16.9, CHO-K1 Ca ag 1.5 and CHO parental Ca -3.8.
COc1ccc(-c2cc3c(=O)n(CC(=O)NCc4ccccc4F)ncn3n2)cc1 was read as CHO-K1 Ca antag 26.2*, OX1R antag-1 8.6, M1 PAM parental 6.4, OX1R antag-2 -16.1, CHO-K1 Ca ag 3.5 and CHO parental Ca -6.8.
Screening CN(C(=O)COC(=O)CCCN1C(=O)c2cccc3cccc(c23)C1=O)C1CCS(=O)(=O)C1 (centres undefined) returned CHO-K1 Ca antag -10.9, OX1R antag-1 66.8*, M1 PAM parental 9.6, OX1R antag-2 -22.7, CHO-K1 Ca ag 0.2 and CHO parental Ca -11.7.
CC(C)NC(=O)c1ccc2c(c1)N(CC(=O)N1CCCC1)C(=O)C(C)(C)O2 was read as CHO-K1 Ca antag -20.0, OX1R antag-1 -3.2, M1 PAM parental 7.7, OX1R antag-2 14.2, CHO-K1 Ca ag 2.5 and CHO parental Ca 12.7.
`Cc1cccc(/C=N/NC(=O)c2ccc(Br)cc2)c1` gave CHO-K1 Ca antag 6.6, OX1R antag-1 6.9, M1 PAM parental 14.7, OX1R antag-2 -13.9, CHO-K1 Ca ag 17.1* and CHO parental Ca -1.3.
C[n+]1ccccc1/C=C/c1ccc([N+](=O)[O-])cc1 was read as CHO-K1 Ca antag -4.6, OX1R antag-1 36.2*, M1 PAM parental 16.4, OX1R antag-2 -6.2, CHO-K1 Ca ag 0.3 and CHO parental Ca 0.6.
O=C(CCC(=O)N(CC(=O)NC1CCCC1)C1CCCCC1)Nc1ccccn1 was read as CHO-K1 Ca antag 26.8*, OX1R antag-1 6.6, M1 PAM parental -14.4, OX1R antag-2 -25.9, CHO-K1 Ca ag 0.1 and CHO parental Ca -10.9.
Screening COc1ccc(C(=O)N2c3ccc(F)cc3CCC2C)cc1OC (centres undefined) returned CHO-K1 Ca antag 15.5, OX1R antag-1 25.0, M1 PAM parental -5.8, OX1R antag-2 -9.2, CHO-K1 Ca ag 0.1 and CHO parental Ca -16.3.
`CC(C)NC1=C(Cl)C(=O)c2ccccc2C1=O` gave CHO-K1 Ca antag -5.4, OX1R antag-1 43.2*, M1 PAM parental 4.7, OX1R antag-2 -9.9, CHO-K1 Ca ag -0.7 and CHO parental Ca -3.6.
For CCCCn1c(N)c(N(CCC(C)C)C(=O)COC(=O)c2ccc([N+](=O)[O-])s2)c(=O)[nH]c1=O the results were CHO-K1 Ca antag -10.8, OX1R antag-1 35.2*, M1 PAM parental 3.9, OX1R antag-2 -12.0, CHO-K1 Ca ag 0.6 and CHO parental Ca -12.4.
Screening CC(=O)N1CCOCCOCCN(C(C)=O)CCOCC1 returned CHO-K1 Ca antag -14.7, OX1R antag-1 6.3, M1 PAM parental 30.3, OX1R antag-2 -4.7, CHO-K1 Ca ag 1.4 and CHO parental Ca -5.0.
For C/C(=N\NC(=O)Cn1c(-c2ccccn2)nc2ccccc21)c1cccc(O)c1 the results were CHO-K1 Ca antag 19.9, OX1R antag-1 3.5, M1 PAM parental -13.4, OX1R antag-2 -27.4, CHO-K1 Ca ag 1.7 and CHO parental Ca -18.4.
`COc1cccc(C(=O)Nc2cccc(OC(C)=O)c2)c1` gave CHO-K1 Ca antag -3.4, OX1R antag-1 7.8, M1 PAM parental -6.5, OX1R antag-2 -4.5, CHO-K1 Ca ag -0.2 and CHO parental Ca -11.4.
`CC(C)(C)c1cc[n+](C2=C([O-])c3ccccc3C(=O)/C2=N\S(=O)(=O)c2ccccc2)cc1` gave CHO-K1 Ca antag -5.8, OX1R antag-1 67.2*, M1 PAM parental 10.6, OX1R antag-2 -21.5, CHO-K1 Ca ag 0.6 and CHO parental Ca -11.4.
Screening COc1c(Br)cc(Br)cc1/C=N/NC(=O)c1cccnc1 returned CHO-K1 Ca antag 2.5, M1 PAM parental -7.0 and CHO-K1 Ca ag 0.9.
CCOC(=O)N(C)c1c(CC)nc2c(OCc3ccccc3)cccn12 was read as CHO-K1 Ca antag -2.6, M1 PAM parental 4.7 and CHO-K1 Ca ag -0.7.
`Cc1cnc2ncc3sccc3c2c1` gave CHO-K1 Ca antag -12.2, OX1R antag-1 -0.8, M1 PAM parental 5.7, OX1R antag-2 6.0, CHO-K1 Ca ag -0.3 and CHO parental Ca 2.1.
Screening COc1ccc2[nH]c3c(NCc4ccco4)ncnc3c2c1 returned OX1R antag-1 23.9, OX1R antag-2 -17.1 and CHO parental Ca -9.9.
Screening Nc1ccc(S(=O)(=O)c2ccc(N)cc2)cc1 returned CHO-K1 Ca antag 26.2*, OX1R antag-1 15.6, M1 PAM parental -9.4, OX1R antag-2 -4.2, CHO-K1 Ca ag 2.0 and CHO parental Ca 2.5.
`CC(C)(C)c1ccc(C(=O)Nc2cccc([N+](=O)[O-])c2)cc1` gave CHO-K1 Ca antag -2.1, OX1R antag-1 33.1, M1 PAM parental 10.4, OX1R antag-2 -3.0, CHO-K1 Ca ag 6.8 and CHO parental Ca -3.2.
Screening COc1ccccc1NC(=O)C(=O)NCc1ccncc1 returned CHO-K1 Ca antag 25.3*, OX1R antag-1 5.6, M1 PAM parental -13.7, OX1R antag-2 -3.8, CHO-K1 Ca ag -0.2 and CHO parental Ca -2.8.
Screening O=C(NCc1cccs1)c1ccc(CS(=O)Cc2ccc(Cl)cc2)o1 (centres undefined) returned CHO-K1 Ca antag -4.4, M1 PAM parental 7.8 and CHO-K1 Ca ag 0.9.
`CC(C)(C)c1ccc(-n2nc(C#N)c(Cl)cc2=O)cc1` gave CHO-K1 Ca antag 30.2*, M1 PAM parental -11.4 and CHO-K1 Ca ag 1.2.
`CCCc1nc2nc(C)c(NS(=O)(=O)c3ccc([N+](=O)[O-])cc3)c(=O)n2[nH]1` gave CHO-K1 Ca antag -3.8, OX1R antag-1 49.7*, M1 PAM parental 16.2, OX1R antag-2 -53.9, CHO-K1 Ca ag 0.1 and CHO parental Ca -5.4.
